Data on 23 compounds can be found in ChEMBL document CHEMBL4196053, “Endoperoxide-8-aminoquinoline hybrids as dual-stage antimalarial agents with enhanced metabolic stability” (Eur J Med Chem, 2018).

For data set [1], the system named is Plasmodium falciparum. Briefly: Antiplasmodial activity against chloroquine resistant Plasmodium falciparum W2 erythrocytic ring stage after 48 hrs using hypoxanthine by flow cytometric analysis. In kind it is functional, organism-based. The note with it: W2, 48 h. The procedure, abridged:
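Ring-stage W2 P. falciparum synchronized with 5% sorbitol, about 1% parasitemia in human erythrocytes. Cells fixed in 2% formaldehyde, stained with 1 nM YOYO-1, infected cells counted by flow cytometry. IC50 taken against untreated controls; two experiments, four replicates each.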
In general terms: A flow cytometer gives signals particle by particle.

A short description of data set [2]: Cytotoxicity against human Caco2 cells assessed as reduction in cell viability after 72 hrs by neutral red dye based assay. The following applies: Caco-2 cells. In a few lines: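 CaCo-2 cells grown in RPMI-1640 with 10% FBS and antibiotic-antimycotic at 37°C, 5% CO2. Exposed once confluent for 72 h to compound diluted in medium, organic solvent ≤1%. Medium then removed and cells washed with PBS.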

The subject of data set [3] is Plasmodium berghei. Briefly: Antiplasmodial activity against luciferase expressing Plasmodium berghei infected in human HuH7 cells preincubated for 1 hr followed by parasite infection measured after 48 hrs by bioluminescence analysis. The note with it: Huh-7. In kind it is functional, organism-based. The procedure, abridged:
(§1)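 Huh-7 hepatoma cells (1.0 × 10^4/well) seeded the day before. Compound-containing medium added about 1 h before infection with fresh firefly luciferase-expressing P. berghei sporozoites from Anopheles stephensi salivary glands, then spun 1700 g for 5 min. DMSO vehicle in controls. Parasite load read by bioluminescence 48 h post-infection. Initial screen at fixed concentrations; EC50 from nonlinear regression of normalized dose-response data.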

Data set [4] concerns Huh-7. Briefly: Cytotoxicity against human HuH7 cells assessed as reduction in cell viability at 10 uM after 48 hrs by Alamar blue assay. The note with it: huh-7, 48 h. In kind it is cell-based. In a few lines:
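Huh-7 cells seeded and infected with P. berghei sporozoites as in the liver-stage assay, with compound added about 1 h before infection and DMSO vehicle in controls. Host cell viability read by AlamarBlue fluorescence 48 h post-infection.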
On the technique in general: Resazurin is reduced to fluorescent resorufin, in cell work by metabolically active cells.

Data set [5] can be described thus: Selectivity index, ratio of CC50 for human Caco2 cells to IC50 for chloroquine resistant Plasmodium falciparum W2 erythrocytic ring stage. In kind it is toxicity. The following applies: Caco-2 cells, read-out: Ratio CC50/IC50.
A short description of data set [6]: Half life in rat liver microsomes at […] in presence of NADPH by HPLC analysis. In kind it is ADME, microsome. For orientation: Liver microsomes are a subcellular fraction often used to study metabolism.
Data set [7] is described as follows: Intrinsic clearance in rat liver microsomes assessed per mg protein at […] in presence of NADPH by HPLC analysis. The following applies: read-out: CLH. In kind it is ADME, microsome.
The test system of data set [8] is Plasmodium berghei. Briefly: Antiplasmodial activity against luciferase expressing Plasmodium berghei sporozoites infected in human HuH7 cells at 10 uM preincubated for 1 hr followed by parasite infection measured after 48 hrs by bioluminescence analysis relative to control. In kind it is functional. The procedure, abridged: as §1
For data set [9], the system named is Plasmodium berghei. Briefly: Antiplasmodial activity against luciferase expressing Plasmodium berghei sporozoites infected in human HuH7 cells at 2 uM preincubated for 1 hr followed by parasite infection measured after 48 hrs by bioluminescence analysis relative to control. In kind it is functional. The procedure, abridged:
as §1

The source made the active and inactive calls. No cut-off for these calls is given here.

A word on the EC50: it is the concentration giving half of the maximal effect. A lower EC50 goes with greater potency. What is called CC50 is the concentration giving 50% cytotoxicity. For orientation: half-life means the time in which the quantity being followed falls by half.

With `COc1cc(NC(C)CCCNC(=O)C2CCC3(CC2)OOC2(OO3)C3CC4CC(C3)CC2C4)c2ncccc2c1-c1ccc(F)cc1` (stereo unspecified), the concentration for a half-maximal effect (EC50) was 57 nM in [1] and 2380 nM in data set [3]. The half-maximal cytotoxic concentration (CC50) at 72 h in data set [2] was more than 50000 nM. The figures for the Activity entry in data set [4] and in data set [9] were “Non-Toxic” and more than 50%, respectively. Moreover, the selectivity ratio in data set [5] is more than 1000. For the same compound, the half-life in [6] worked out at 40 min. In data set [7], the microsomal CLint came out at 34.6 µL/min/mg. Also, the outcome in data set [8] was Active.
On to `COc1cc(NC(C)CCCNCC2CCC3(CC2)OOC2(OO3)C3CC4CC(C3)CC2C4)c2ncccc2c1-c1ccoc1` (stereo unspecified), for which the response in data set [1] was half-maximal at 120 nM (EC50). The Activity entry in data set [4] is “Toxic”. The result in data set [8] and in data set [9] was Active.
Regarding `COc1cc(NC(C)CCCNC(=O)C2CCC3(CC2)OOC2(OO3)C3CC4CC(C3)CC2C4)c2ncccc2c1-c1ccc(Br)cc1` (stereo unspecified), the half-maximal effective concentration (EC50) in [1] was found to be 61 nM; in [3] it was 4440 nM. For the same compound, the CC50 at 72 h in [2] was more than 50000 nM. The figures for the Activity result in [4] and in [9] were “Non-Toxic” and more than 50%, respectively. In [5], the selectivity ratio was more than 1000. Besides, in data set [8], the outcome was Active.
For `COc1cc(NC(C)CCCNCC2CCC3(CC2)OOC2(OO3)C3CC4CC(C3)CC2C4)c2ncccc2c1-c1ccsc1` (stereo unspecified), it took 81 nM to reach a half-maximal effect in [1] (EC50). Also, in [4], the Activity result is on record as “Toxic”. For the same compound, the result in data set [8] and in data set [9] was Active.
`COc1cc(NC(C)CCCNCC2CCC3(CC2)OOC2(OO3)C3CC4CC(C3)CC2C4)c2ncccc2c1-c1ccccc1` (stereo unspecified) registered an EC50 in data set [1] of 92 nM. In [4], the Activity result was “Toxic”. Moreover, the result in data set [8] and in [9] was Active.
The compound `COc1cc(NC(=O)C2CCC3(CC2)OOC2(OO3)C3CC4CC(C3)CC2C4)c2ncccc2c1-c1ccccc1` (stereo unspecified) gave an EC50 in data set [1] of 287 nM. Further, in data set [6], the half-life was determined as 42 min. The microsomal CLint in [7] turned out to be 33 µL/min/mg. For the same compound, in data set [8], the Activity came out at 52%.
On to `COc1cc(NC(C)CCCNC(=O)C2CCC3(CC2)OOC2(OO3)C3CC4CC(C3)CC2C4)c2ncccc2c1Br` (stereo unspecified), for which, in data set [1], the EC50 worked out at 16 nM. Also, the Activity entry in data set [4] is on record as “Toxic”; in [9], more than 50%. Also, in data set [6], the half-life turned out to be 14 min. Also, in [7], the microsomal CLint came out at 99 µL/min/mg. In data set [8], the result was Active.
For `COc1cc(NC(=O)C2CCC3(CC2)OOC2(OO3)C3CC4CC(C3)CC2C4)c2ncccc2c1-c1ccc(Br)cc1` (stereo unspecified), a half-maximal effect in data set [1] (EC50) was put at 5670 nM. Besides, the half-life in data set [6] stood at 124 min. In addition, the microsomal CLint in [7] was 11.2 µL/min/mg. This compound also displayed an Activity in data set [8] of 35%.
On to `COc1cc(NC(C)CCCNCC2CCC3(CC2)OOC2(OO3)C3CC4CC(C3)CC2C4)c2ncccc2c1-c1ccc(Cl)cc1` (stereo unspecified), for which, in data set [2], the CC50 at 72 h was 13200 nM. In addition, the Activity result in [4] is on record as “Toxic”. Also, the result in data set [8] and in data set [9] was Active.
As to `COc1cc(NC(C)CCCNC(=O)C2CCC3(CC2)OOC2(OO3)C3CC4CC(C3)CC2C4)c2ncccc2c1-c1ccc(C)cc1` (stereo unspecified), the figures for the EC50 in data set [1] and in [3] were 141 nM and 1650 nM, respectively. In [2], the CC50 at 72 h was more than 50000 nM. The values for the Activity entry in data set [4] and in [9] were “Non-Toxic” and more than 50%, respectively. Besides, the half-life in data set [6] came to 87 min. For the same compound, the microsomal CLint in data set [7] worked out at 15.9 µL/min/mg. For the same compound, the result in data set [8] was Active.
The compound `COc1cc(NC(C)CCCNCC2CCC3(CC2)OOC2(OO3)C3CC4CC(C3)CC2C4)c2ncccc2c1-c1ccc(F)cc1` (stereo unspecified) registered an EC50 in [1] of 99 nM. The Activity result in data set [4] was “Toxic”. For the same compound, the outcome in [8] and in data set [9] was Active.
For `COc1cc(NCCCCCNC(=O)C2CCC3(CC2)OOC2(OO3)C3CC4CC(C3)CC2C4)c2ncccc2c1-c1ccc(F)cc1` (stereo unspecified), the EC50 in [1] came to 17 nM; in data set [3] it was 1640 nM. For the same compound, the Activity entry in [4] is given as “Non-Toxic”; in data set [9], more than 50%. For the same compound, the half-life in [6] came out at 25 min. Further, the microsomal CLint in data set [7] came to 55.4 µL/min/mg. The result in data set [8] was Active.
In data set [1], `COc1cc(NC(=O)C2CCC3(CC2)OOC2(OO3)C3CC4CC(C3)CC2C4)c2ncccc2c1-c1ccc(F)cc1` (stereo unspecified) returned an EC50 of 916 nM. Besides, in data set [6], the half-life was 60 min. For the same compound, the microsomal CLint in [7] is 23.1 µL/min/mg.
Turning to `COc1cc(NC(C)CCCNCC2CCC3(CC2)OOC2(OO3)C3CC4CC(C3)CC2C4)c2ncccc2c1-c1ccc(C(F)(F)F)cc1` (stereo unspecified), in data set [1], the EC50 was 19 nM. The CC50 at 72 h in [2] was 10300 nM. In addition, the Activity result is recorded as “Toxic” in [4] and 62% in data set [8]. In addition, the outcome in data set [9] was Active.
Take `COc1cc(NCCCNC(=O)C2CCC3(CC2)OOC2(OO3)C3CC4CC(C3)CC2C4)c2ncccc2c1-c1ccc(F)cc1` (stereo unspecified): the EC50 in data set [1] worked out at 15 nM; in [3], 2610 nM. The Activity result is listed as “Non-Toxic” in data set [4] and more than 50% in data set [9]. Moreover, the half-life in data set [6] turned out to be 35 min. Moreover, in data set [7], the microsomal CLint stood at 39.6 µL/min/mg. Moreover, the result in data set [8] was Active.
As for `COc1cc(NC(C)CCCN)c2ncccc2c1-c1ccc(C)cc1` (stereo unspecified), the EC50 in [1] came out at 2350 nM; in data set [3] it was 5430 nM.
The compound `COc1cc(NC(=O)C2CCC3(CC2)OOC2(OO3)C3CC4CC(C3)CC2C4)c2ncccc2c1-c1ccc(Cl)cc1` (stereo unspecified) registered an EC50 in data set [1] of 4190 nM. For the same compound, the half-life in data set [6] was determined as 125 min. Besides, the microsomal CLint in data set [7] turned out to be 11.1 µL/min/mg. Further, the Activity in data set [8] is given as 37%.
`CCOC(=O)C1CCC2(CC1)OOC1(OO2)C2CC3CC(C2)CC1C3` (stereo unspecified) gave an EC50 in data set [3] of 17300 nM.
For `COc1cc(NC(C)CCCNC(=O)C2CCC3(CC2)OOC2(OO3)C3CC4CC(C3)CC2C4)c2ncccc2c1-c1ccoc1` (stereo unspecified), the EC50 in data set [1] stood at 76 nM; in data set [3], 2350 nM. Also, the CC50 at 72 h in [2] was more than 50000 nM. Besides, the figures for the Activity entry in data set [4] and in [9] were “Non-Toxic” and more than 50%, respectively. In data set [5], the selectivity ratio was more than 600. In addition, in data set [8], the outcome was Active.
Consider `COc1cc(NC(C)CCCNC(=O)C2CCC3(CC2)OOC2(OO3)C3CC4CC(C3)CC2C4)c2ncccc2c1-c1ccccc1` (stereo unspecified), for which the EC50 in data set [1] was determined as 204 nM; in data set [3], 1690 nM. In addition, the CC50 at 72 h in data set [2] is more than 50000 nM. Also, the Activity result in data set [4] is listed as “Non-Toxic”; in [9], more than 50%. Moreover, in data set [6], the half-life was determined as 42 min. In data set [7], the microsomal CLint stood at 33 µL/min/mg. Also, in data set [8], the result was Active.
With `COc1cc(NC(C)CCCNCC2CCC3(CC2)OOC2(OO3)C3CC4CC(C3)CC2C4)c2ncccc2c1-c1ccc(C)cc1` (stereo unspecified), the EC50 in data set [1] stood at 176 nM. The half-maximal cytotoxic concentration (CC50) at 72 h in [2] came to 11700 nM. Also, the Activity entry in data set [4] is “Toxic”. The outcome in data set [8] and in data set [9] was Active.
Regarding `C[C@@H]1CC[C@H]2[C@@H](C)C(=O)O[C@@H]3O[C@@]4(C)CC[C@@H]1[C@]32OO4` [ARTEMISININ], the EC50 in data set [1] is 10 nM.
For the compound `COc1cc(NCCCCNC(=O)C2CCC3(CC2)OOC2(OO3)C3CC4CC(C3)CC2C4)c2ncccc2c1-c1ccc(F)cc1` (stereo unspecified), the EC50 came out at 15 nM in data set [1] and 1110 nM in data set [3]. For the same compound, the CC50 at 72 h in data set [2] amounted to 10200 nM. The Activity result in data set [4] is given as “Non-Toxic”; in data set [9], more than 50%. The half-life in [6] was 15 min. For the same compound, in data set [7], the microsomal CLint came out at 92.4 µL/min/mg. In [8], the outcome was Active.
